Reference: ChEMBL document CHEMBL1146217, “Growth inhibition of Mycobacterium bovis, Mycobacterium tuberculosis and Mycobacterium avium in vitro: effect of 1-beta-D-2'-arabinofuranosyl and 1-(2'-deoxy-2'-fluoro-beta-D-2'-ribofuranosyl) pyrimidine nucleoside analogs” (J Med Chem, 2007)
Activity calls are given as the source filed them. No cut-off for these calls is given here.

Test system: Mycobacterium tuberculosis
Assay: Antimycobacterial activity against drug-resistant Mycobacterium tuberculosis H37Rv at 2mg/mL by BACTEC assay
Format: functional, organism-based
How it was run: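 Radiometric BACTEC 12B (7H12) vials with a growing inoculum of 2.5-5.0 × 10⁵ CFU/vial, two-fold compound dilutions, 37 °C. Growth index read daily in a BACTEC 460 until 1:100 inoculum controls reached GI 30. Percent inhibition = (GI test/GI control) × 100.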

For `CO[C@H]1/C=C/O[C@@]2(C)Oc3c(C)c(O)c4c(O)c(c(/C=N/N5CCN(C)CC5)c(O)c4c3C2=O)NC(=O)/C(C)=C\C=C\[C@H](C)[C@H](O)[C@@H](C)[C@@H](O)[C@@H](C)[C@H](OC(C)=O)[C@@H]1C` [RIFAMPIN], the Activity was “inactive”.
